# This is a sample that favours compounds with a hit; in the whole collection about 2.2% have one here.
# MDM2 E3 inh – blocks human Mdm2 ubiquitin ligase activity; Q00987; cell-based MDM2 ubiquitination luciferase reporter, 2 h; 0 = plate control, 100 = twice control, blank-subtracted; signal enhancement, % at 5 µM; actives 0.11% (n = 210,000); AID 1230;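 active = signal enhancement of 30% or more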;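 also: luminescence tracks abundance of the self-degrading MDM2-luciferase fusion protein; higher signal means inhibition of MDM2 E3 ligase activity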
#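 Material: Stable MDM2–luciferase fusion reporter cells | Amount: 2000 cells seeded into each well | Dosing: One concentration, 5 µM, with 0.2% DMSO | Incubation: 4 h cell settling then 2 h compound exposure, 37 °C | Measured by: Luciferase luminescence | Read-out basis: % enhancement relative to plate controls after blank subtraction | Benchmarks: Control and blank well means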
# Wee1 degr inh – inhibitors of human Wee1 degradation | P30291 | HeLa Luc-Wee1K328M stability, luciferase luminescence; 100% = proteasome inhibitor MG132 effect | actives 1.2% (n = 220,000) | reporter increase, % at 5 µM | AID 1321;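 active = activation above the mean of all tested compounds plus 3 SD, set per screening run, cut at about 8.8% in these data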;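 also: cells exposed to compound for 20 h before luminescence read; 0% = DMSO alone and 100% = MG132 at 30 µM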
# Target sequence (P30291 whole entry K328M): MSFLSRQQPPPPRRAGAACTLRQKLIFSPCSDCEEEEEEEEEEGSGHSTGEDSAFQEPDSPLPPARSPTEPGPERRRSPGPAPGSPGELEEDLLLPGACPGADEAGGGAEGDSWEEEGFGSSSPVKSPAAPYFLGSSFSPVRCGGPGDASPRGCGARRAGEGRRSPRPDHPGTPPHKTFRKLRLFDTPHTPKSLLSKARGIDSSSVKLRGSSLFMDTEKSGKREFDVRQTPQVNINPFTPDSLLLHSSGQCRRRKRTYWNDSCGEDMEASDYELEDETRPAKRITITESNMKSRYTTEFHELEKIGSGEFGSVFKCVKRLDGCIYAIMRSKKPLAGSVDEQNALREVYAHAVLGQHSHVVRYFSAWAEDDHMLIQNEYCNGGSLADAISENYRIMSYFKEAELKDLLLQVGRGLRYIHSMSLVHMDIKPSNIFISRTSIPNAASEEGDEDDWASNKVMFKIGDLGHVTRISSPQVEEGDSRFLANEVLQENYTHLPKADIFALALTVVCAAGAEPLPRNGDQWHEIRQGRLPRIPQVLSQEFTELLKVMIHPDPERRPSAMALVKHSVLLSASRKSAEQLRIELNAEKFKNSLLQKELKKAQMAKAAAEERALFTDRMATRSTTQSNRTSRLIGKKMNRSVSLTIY
# Ins promoter up – MIN6 insulin promoter up-regulation; actives 0.3% (n = 190,000); z-score at 5 µM; MIN6 insulin promoter-GFP reporter, high-content imaging; stronger effect = higher value;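 active = z-score above 3 at 5 µM with at least 500 cells counted in the well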
# RBBP9 inhibitor – human RBBP9 hydrolase inhibition; O75884; recombinant RBBP9, FP-Rh probe fluorescence polarization; inhibition, % at 7.94 µM; actives 0.2% (n = 220,000); AID 1515;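 active = inhibition above the campaign mean of all tested compounds plus 3 SD, cut at about 14% in these data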;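 also: plate controls were DMSO wells with RBBP9 for no effect and wells lacking RBBP9 protein for full effect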
#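 Controls: DMSO-treated enzyme wells and wells lacking RBBP9 | Material: RBBP9 protein | Technique: Fluorescence polarization | Replication: Single well per compound, no replicates | Buffer or medium: Tris-NaCl-Pluronic buffer, pH 8.0 | Timing: 30 min compound preincubation, 45 min probe labeling, 25 °C | Read-out basis: Percent inhibition from mP, scaled between DMSO and no-protein wells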
# Hsp70 activator – switches on Hsp70 transcription; activation, % at 10 µM; actives 0.04% (n = 200,000); AID 1203; HeLa Hsp70 promoter luciferase reporter, luminescence; scaled: vehicle 0, proteasome-inhibitor control 100%;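 active = activation above the mean across all tested compounds plus 3 SD, cutoff set per campaign, cut at about 5.5% in these data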;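 also: 100% = MG132 at 30 µM as the positive control and 0% = DMSO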
# INS promoter inh – TRM-6 insulin promoter activity inhibition; TRM-6 cells, insulin promoter-eGFP reporter, imaging; reporter expression induced with tamoxifen; inhibition, % at 2 µM; actives 0.9% (n = 130,000);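 active = inhibition above the mean plus 3 SD, with well images judged a real hit on visual review, cut at about 60% in these data, passing the limit was not always enough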
# * hit, by the source's call; u = inconclusive; x = no result given.
SMILES,MDM2 E3 inh,Wee1 degr inh,Ins promoter up,RBBP9 inhibitor,Hsp70 activator,INS promoter inh
CN(C)c1ccc(NC(=O)COC(=O)c2cc(=O)c3ccccc3o2)cc1,-1.0,2.5,-1.37,-4.8,-0.1,66.7*
Cc1nnc(SCC(=O)c2ccc(Cl)cc2)s1,6.2,-2.9,0.13,-1.7,0.0,71.4*
O=Cc1sc(Nc2ccccc2)nc1Cl,-3.0,-3.5,3.66*,-0.7,-0.3,-245.4
COc1ccc(CN(C)CC(=O)Nc2cc(OC)c([N+](=O)[O-])cc2C)c(OC)c1,-12.4,-0.5,0.15,-5.2,-0.5,71.4*
O=C(Cn1ncc(Cl)c(Cl)c1=O)NCC1CCCCC1,79.6*,-0.3,u,-7.3,0.2,-212.5
COCCCn1cnc2c(c1=O)c1nc3ccccc3nc1n2-c1ccccc1,-10.3,-1.4,x,-5.1,0.3,90.9*
Oc1oc(-c2ccco2)nc1C=Nc1cccc(Cl)c1,-18.1,2.0,0.4,-6.1,-0.1,x
CCN(CC)S(=O)(=O)c1cc(NC(=O)C(C)N2CCN(c3ccccn3)CC2)ccc1C (stereo not given),5.0,2.0,1.95,1.0,-0.3,x
Cc1ccsc1C1Nc2ccccc2C(=O)N1O (stereo not given),14.5,9.0*,0.86,-1.4,0.0,9.4
CCOc1ccc(NC(=S)Nc2ccc(OCC)cc2)cc1,3.9,2.7,0.38,-7.2,-0.1,x
O=C(NC(=S)Nc1ccc(Cl)cn1)c1cccs1,0.7,2.3,0.78,-3.2,-0.1,10.0
COC(=O)c1ccc(COc2ccc3c(C)c(C)c(=O)oc3c2)o1,7.4,2.2,3.49*,-6.6,-0.1,x
Cc1ccc(N(Cc2ccc(C(=O)NN=C3CCN(C)CC3)cc2)S(C)(=O)=O)cc1C,-13.8,2.5,-0.58,-10.3,-0.2,19.4
O=C1Nc2ccc(Br)cc2C12NNc1ccccc1O2 (stereo not given),4.1,4.5,14.4*,5.6,-0.1,x
CCOc1cc(/C=N/NC(=O)c2cccnc2)ccc1OC(=O)c1ccco1,-2.0,0.5,0.13,11.3,-0.1,x
Cc1ccc(OCCn2cnc3ccccc3c2=O)c([N+](=O)[O-])c1,-9.9,-3.5,-0.45,-1.8,-0.1,15.4
Cc1ccccc1NC(=O)c1ccc(-n2cncn2)nc1,-11.4,-1.4,0.32,-2.5,-0.3,-83.3
COc1cccc(C2=CC(c3cccc(OC)c3OC(F)F)n3nnnc3N2)c1 (stereo not given),3.9,0.7,1.22,-1.1,-0.2,14.3
Clc1ccc(-c2ccc(SCc3ccccn3)nn2)cc1,6.0,10.1*,-0.58,-10.9,0.1,2.9
COc1cc(NC(=O)c2ccnc(N)c2)cc(C(=O)Nc2cccc(C(F)(F)F)c2)c1,6.6,x,0.39,x,x,x
CCCN=C(C)C1=C(O)c2ccccc2C1=O,-8.9,9.1*,-0.19,-0.4,0.7,11.1
COc1cc2[nH]c(=O)n(CCCCCC(=O)NCCc3c[nH]c4ccccc34)c(=O)c2cc1OC,-10.0,0.3,x,-2.6,0.2,66.7*
O=C(/C=C/c1ccc(Cl)cc1)Nc1ccc(N2CCCCC2)cc1,17.6,-0.8,-0.18,1.0,0.0,x
CCOC(=O)N1N=C(c2ccccc2)CC1(O)C(C)(F)F (stereo not given),-15.8,1.5,0.23,-2.5,0.2,73.7*
CCOC(=O)COc1cccc2c(=O)n(CC(=O)NCc3ccccc3)ccc12,9.1,3.2,0.13,1.3,x,x
SMILES,MDM2 E3 inh,Wee1 degr inh,Ins promoter up,RBBP9 inhibitor,Hsp70 activator,INS promoter inh
Cc1ccc(-c2nnn(CCC(=O)N3CCCCC3C)n2)cc1 (stereo not given),-14.7,-1.7,0.07,-1.4,-0.2,71.4*
COc1cc(SC)ccc1C(=O)NCCOc1ccc(F)cc1,-17.2,10.1*,-0.89,-6.2,0.1,-8.1
CC(=O)c1cccc(NC(=O)c2ccc(OC3CSC3)cc2)c1,-70.1,0.1,x,2.6,-0.2,x
CC1CC(=O)C2=C(C1)OC(N)=C(C#N)C2c1coc2ccccc2c1=O (stereo not given),-20.4,-4.3,3.02*,-12.3,0.0,-32.4
COc1ccc(/C=N/NC(=O)CSc2ccccn2)cc1OC,-1.1,-0.9,-0.36,-3.2,x,x
O=C(O)Cc1sc(Nc2ccc(F)cc2)nc1-c1cccs1,15.1,-2.0,-0.13,-12.0,0.2,-15.4
CC1(C)CCCC(C)(C)N1CC(O)COCCOc1ccc(Br)cc1 (stereo not given),2.7,-1.6,0.03,-0.3,0.0,-19.4
O=C(N/N=C/c1cccc(F)c1)c1c(O)c2c([nH]c1=O)CCCC2,1.1,0.2,0.01,5.6,-0.3,-12.0
COc1ccccc1Cn1c(=O)c2ccccc2n2c(Sc3ncnc4sccc34)nnc12,21.5,-1.0,0.02,-5.4,-0.4,78.6*
COc1ccc(-c2nnn3c2nc(NCc2ccccc2)c2ccccc23)cc1,-5.9,-0.5,-0.25,-3.5,-0.1,x
COc1cc(C=O)ccc1OCCCOc1ccccc1[N+](=O)[O-],-1.9,2.0,0.01,1.3,-0.2,33.3
CC(OC(=O)CCc1nc2ccccc2[nH]c1=O)C(=O)c1ccccc1 (stereo not given),-7.3,2.6,-1.53,-13.4,-0.5,-32.4
CCCC1CC(c2csc(N)n2)CCO1 (stereo not given),-7.9,-2.1,-0.36,-11.7,-0.5,x
Cc1nc(COc2ccccc2Cl)sc1-c1ccnc(N)n1,0.8,-1.3,-0.05,-5.6,x,x
COC(=O)c1c(-c2cccc3ccccc23)csc1NC(=O)Cc1ccc(OC)c(OC)c1,-15.1,-1.9,-1.34,-6.5,-0.4,1.7
CCNc1nc(NC(C)C)nc(N(n2cnnc2)S(=O)(=O)c2ccc(C)cc2)n1,-5.3,-0.8,-0.01,5.6,-0.1,37.0
COc1ccccc1C(=O)O/N=C(\N)c1ccccn1,-21.0,9.1*,0.38,1.1,x,x
CCOC(=O)c1[nH]c2ccccc2c1NC(=S)Nc1cccc(C)c1,x,9.3*,u,-6.9,0.0,14.3
CCOC(=O)N1CCN(C(=O)C2c3cc(OC)c(OC)cc3C(=O)N3CCc4ccccc4C23)CC1 (stereo not given),-4.4,2.1,x,-6.9,-0.3,80.0*
O=[N+]([O-])c1ccc(O)c(C=Nc2ccc3c(c2)OCO3)c1,-9.6,-0.4,0.87,-8.3,x,x
CC(=C/c1ccccc1)/C=N/NC(=O)c1cccs1,-32.6,-0.1,0.01,-6.2,x,x
CCOC(=O)CSc1nnc(CNC(=O)c2ccc(OC)cc2)n1-c1ccc(OC)cc1,-29.6,-1.4,-0.57,-5.7,0.0,-42.9
O=S(=O)(N/N=C/c1ccc(OC2CSC2)cc1)c1ccccc1,5.7,-0.6,-0.36,-4.0,-0.2,x
